This is one part of a sample in which hits are shown more often than they occur.
INS-1E ATP HTS: protection of INS-1E cells from cytokine death, primary screen, ATP luminescence, single point. INS-1E cytokine-induced death, 48 h; normalised: neutral wells 0, positive control 100. protection from cytokine-induced ATP loss, % at 10 µM. 20,000 compounds, 0.1% hits;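 active = mean replicate protection from cytokine-induced ATP loss at least 50% and at least 75% of replicates each reaching 50%; inconclusive = meets only one of the two criteria, mean or replicate share; inactive = fails both the mean and replicate share criteria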
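assay system = INS-1E rat insulinoma cells | amount = 8000 cells per well | medium = phenol-red-free RPMI with 5% fetal bovine serum | doses = one compound concentration, pin transfer | timing = 48 h cytokine plus compound treatment, 10 min reagent incubation | also added = IL-1β, TNF-α and IFN-γ cytokine mix | signal = CellTiter-Glo luminescence measuring cellular ATP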
A1 apoptosis 2: A1 inhibitors via caspase activation, primary screen, cell-based, luminescence, HTS, two replicates. MEF A1-2A-BIM cells, caspase-Glo luminescence, 3 h; percent of clofoctol response, DMSO zero. caspase activation, % (test concentration not listed). 24,000 tested, under 10 active. AID 2465, 2010; in the data active = caspase activation above about 5.9%; inconclusive = no clear call, values can overlap the other calls; inactive = below about 2.2%
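system = A1-2A-BIM-expressing MEF cells | quantity = 2500 MEF cells/well | dosing = 50 nL compound per well, pinned | schedule = overnight cell settling, then 3 h compound exposure, 37 °C | signal = luminescence from DEVD-luciferin Caspase-Glo reagent, 1:1 in 50 mM HEPES, 1 h RT | read-out = Caspase-3/7 activation, seen as rise in luminescence signal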
T cruzi intra: inhibitors of intracellular Trypanosoma cruzi, primary screen, cell-based, plate reader, single point, set 2 | intracellular Trypanosoma cruzi in host cells | activity score (inhibition), % at 5.01 µM | 22,000 compounds, 4.9% hits | AID 651903, 2012; in the data active = activity score above about 55%; inconclusive = no clear call, values can overlap the other calls;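 note: parasites and compound incubated about four days before reading; 0% = median of neutral control wells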
An asterisk follows results filed as active; ? = inconclusive; . = no result shown.

SMILES	INS-1E ATP HTS	A1 apoptosis 2	T cruzi intra
COc1ccc(NC(=O)Nc2ccc3c(c2)CC(=O)N([C@H](C)CO)C[C@@H](C)[C@@H](CN(C)Cc2ccc(C(=O)Nc4ccccc4N)cc2)O3)cc1	-7.7	0.9	65.6*
Cc1cc(C(=O)Nc2cccc3c2O[C@@H](CN(C)Cc2ccccc2)[C@H](C)CN([C@H](C)CO)C3=O)n(C)n1	2.1	-0.1	19.6
O=C(CCCCCCC(=O)Nc1ccccc1O)N/N=C/c1ccc(O)cc1	-12.8	-0.4	-10.3
Cc1noc(C)c1S(=O)(=O)Nc1ccc2c(c1)C(=O)N([C@@H](C)CO)C[C@H](C)[C@H](CN(C)Cc1ccc(Cl)c(Cl)c1)O2	-11.6	0.5	62.4*
O=C(NO)c1ccc(C(=O)N/N=C/c2cc(Br)cs2)cc1	-7.1	.	-13.5
C=CCOC(=O)[C@H]1[C@@H]2C(=O)O[C@@H](c3ccccc3)[C@@H](c3ccccc3)N2[C@@H](c2ccc(OCCOC(=O)[C@@H]3C[C@@H]4C(=O)N[C@@H](Cc5ccccc5)C(=O)N4[C@@H]3c3cccc(OCCO)c3)cc2)[C@]12C(=O)Nc1ccc(I)cc12	.	-0.6	.
C[C@@H]1CN([C@H](C)CO)C(=O)c2cccc(NS(=O)(=O)c3ccc(F)cc3)c2O[C@@H]1CN(C)S(=O)(=O)c1ccc(F)cc1	1.9	-0.5	16.3
O=C(CCCCCCC(=O)N/N=C/c1ccc(O)c(O)c1)NO	16.0	.	-8.1
C[C@H](CO)N1C[C@H](C)[C@H](CN(C)Cc2ccc(-c3ccccc3)cc2)Oc2ccc(NC(=O)Nc3ccccc3)cc2CC1=O	-15.6	.	?
C[C@H]1CN([C@@H](C)CO)C(=O)c2cc(NC(=O)Nc3ccc4c(c3)OCO4)ccc2O[C@@H]1CN(C)Cc1ccc2c(c1)OCO2	-4.4	0.9	-1.5
C[C@@H]1CN([C@H](C)CO)C(=O)c2cccc(NC(=O)Nc3cccc4ccccc34)c2O[C@H]1CN(C)C(=O)Nc1ccccc1	0.9	.	11.7
C[C@@H]1CN([C@@H](C)CO)C(=O)c2cccc(NC(=O)C3CCCCC3)c2O[C@H]1CN(C)Cc1ccc(C(F)(F)F)cc1	-26.8	-0.7	75.5*
C[C@@H]1CN([C@@H](C)CO)C(=O)c2cccc(NC(=O)CCCCCC(=O)Nc3ccccc3N)c2O[C@H]1CN(C)CC1CCCCC1	15.9	.	73.7*
C[C@@H]1CCCCO[C@H](CN(C)Cc2ccc(C(F)(F)F)cc2)[C@@H](C)CN([C@@H](C)CO)C(=O)c2cc(NC(=O)Nc3ccc(F)cc3)ccc2O1	.	-0.6	.
CC(C)(C)OC(=O)CC[C@]12N=C(c3ccc(OCCCO)cc3)O[C@H]1c1ccccc1CN(CCS(=O)(=O)c1ccccc1)C2=O	.	0.5	.
C[C@H](CO)N1C[C@H](C)[C@H](CN(C)S(=O)(=O)c2ccc(F)cc2)Oc2c(NC(=O)c3nc4ccccc4s3)cccc2C1=O	-36.7	.	61.1*
Cc1ccc(/C=N/NC(=O)c2cccc(C(=O)NO)c2)o1	-1.6	-0.6	-9.2
C[C@H](CO)N1C[C@H](C)[C@H](CN(C)Cc2ccc3c(c2)OCO3)Oc2ccc(NC(=O)CCCCCC(=O)Nc3ccccc3N)cc2C1=O	4.0	-0.8	-17.8
C[C@@H]1CN([C@H](C)CO)C(=O)Cc2cc(NC(=O)Nc3ccc(C(F)(F)F)cc3)ccc2O[C@H]1CN(C)S(=O)(=O)c1ccc(Cl)cc1	-62.0	.	32.7
C[C@@H]1CN([C@@H](C)CO)C(=O)Cc2cc(NC(=O)c3ccncc3)ccc2O[C@@H]1CN(C)Cc1ccc(C(=O)Nc2ccccc2N)cc1	-13.1	1.5	52.7
O=C(O)CCCCCC(=O)N/N=C/CCC1CCCCC1	-5.9	2.0	-17.3
C[C@H](CO)N1C[C@H](C)[C@H](CN(C)Cc2ccccc2)Oc2ccc(NC(=O)Nc3ccc(F)cc3)cc2CC1=O	-9.0	0.0	-40.3
C[C@H]1CN([C@@H](C)CO)C(=O)Cc2cc(NS(=O)(=O)c3ccccc3)ccc2O[C@H]1CN(C)Cc1ccc(Cl)c(Cl)c1	-28.9	-0.5	24.7
CC(/C=C/C(=O)NO)=C\c1cccc(OC[C@@H]2[C@H]3C[C@H]4c5[nH]c6ccccc6c5CCN4C[C@@H]3CC[C@@H]2O)c1	.	0.1	.
C[C@@H]1CN([C@@H](C)CO)C(=O)c2cc(NC(=O)Nc3ccc4c(c3)OCO4)ccc2O[C@@H]1CN(C)Cc1ccc(C(=O)Nc2ccccc2N)cc1	4.4	.	46.1
SMILES	INS-1E ATP HTS	A1 apoptosis 2	T cruzi intra
C[C@H](CO)N1C[C@H](C)[C@H](CN(C)C(=O)Nc2ccccc2)Oc2c(NC(=O)Nc3cccc4ccccc34)cccc2C1=O	-22.5	-0.1	63.4*
C[C@@H]1CN([C@@H](C)CO)C(=O)c2cc(NC(=O)Nc3ccc4c(c3)OCO4)ccc2O[C@@H](C)CCCCO[C@H]1CN(C)Cc1ccc(C(F)(F)F)cc1	.	-1.0	.
C[C@H]1CN([C@@H](C)CO)C(=O)Cc2cc(NS(=O)(=O)c3ccc(Cl)cc3)ccc2O[C@@H]1CN(C)S(=O)(=O)c1cccs1	11.7	.	-33.3
C[C@@H]1CN([C@H](C)CO)C(=O)c2cccc(NS(=O)(=O)c3ccc(Cl)cc3)c2O[C@H]1CN(C)Cc1ccc(Oc2ccccc2)cc1	-0.1	-0.9	58.2*
C[C@H](CO)N1C[C@H](C)[C@H](CN(C)Cc2ccc3c(c2)OCO3)Oc2ccc(NC(=O)Nc3ccc4c(c3)OCO4)cc2CC1=O	-7.8	1.4	12.8
C[C@H]1CN([C@@H](C)CO)C(=O)c2cccc(NC(=O)c3nc4ccccc4s3)c2O[C@@H]1CN(C)S(=O)(=O)c1ccc(Cl)cc1	-16.9	-1.4	78.5*
O=C(N/N=C/c1ccc(F)c(Oc2ccccc2)c1)c1ccccc1O	0.2	-4.6	-2.8
Cc1ccc(/C=N/NC(=O)CCCCC(=O)NO)o1	3.3	0.9	6.6
C[C@H](CO)N1C[C@H](C)[C@H](CN(C)Cc2ccc(Oc3ccccc3)cc2)Oc2ccc(NC(=O)Nc3ccccc3)cc2CC1=O	-9.5	.	-0.4
C[C@@H]1CN([C@H](C)CO)C(=O)Cc2cc(NS(=O)(=O)c3ccccc3)ccc2O[C@@H]1CN(C)Cc1ccc(Cl)c(Cl)c1	-65.2	-0.8	65.3*
O=C(N/N=C/c1ccc2c(c1)OCCO2)c1ccccn1	-43.6	-12.9	5.8
COc1ccc(NC(=O)N(C)C[C@H]2OCCCC[C@@H](C)Oc3ccc(NC(=O)Nc4ccc(C(F)(F)F)cc4)cc3C(=O)N([C@H](C)CO)C[C@@H]2C)cc1	-19.1	-0.1	57.1*
C[C@H](CO)N1C[C@H](C)[C@@H](CN(C)Cc2ccc(Oc3ccccc3)cc2)Oc2c(NC(=O)Nc3ccccc3)cccc2C1=O	-46.4	-0.9	77.8*
C[C@H](CO)N1C[C@H](C)[C@H](CN(C)Cc2ccc(Oc3ccccc3)cc2)Oc2c(NS(=O)(=O)c3ccccc3)cccc2C1=O	-43.9	-1.9	21.7
CN1C(=O)[C@@H]2[C@@H](CC(COc3ccccc3)=C3[C@@H](CCc4ccccc4)OB(O)C[C@@H]32)C1=O	.	-0.1	.
C[C@H](CO)N1C[C@H](C)[C@H](CN(C)Cc2ccncc2)Oc2ncc(-c3cccc(C(F)(F)F)c3)cc2C1=O	.	-0.4	45.7
C[C@H]1CN([C@@H](C)CO)C(=O)Cc2cc(NC(=O)Nc3ccc(C(F)(F)F)cc3)ccc2O[C@@H]1CN(C)Cc1ccc(C(=O)O)cc1	5.2	.	-27.0
C[C@H]1CN([C@@H](C)CO)C(=O)c2cccc(NC(=O)CCCCCC(=O)Nc3ccccc3N)c2O[C@@H]1CN(C)Cc1ccc2c(c1)OCO2	18.8	.	72.3*
C[C@H]1CN([C@@H](C)CO)C(=O)Cc2cc(NC(=O)c3ccncc3)ccc2O[C@H]1CN(C)Cc1ccc(-c2ccccc2)cc1	-9.4	.	77.5*

Compound activity deposited in PubChem by Broad Institute.
